Results of several laboratories.
Compare with care: the assays were run in different laboratories.
GLP1R: Glucagon-like peptide 1 receptor (GLP1R, Homo sapiens, UniProt P43220)
Cnr1: Cannabinoid receptor 1 (Cnr1, Mus musculus, UniProt P47746)
DRD3: D(3) dopamine receptor (DRD3, Homo sapiens, UniProt P35462)
MDM4: Protein Mdm4 (MDM4, Homo sapiens, UniProt O15151)

| SMILES | target | read-out | mode | method | setting | endpoint | value |
| --- | --- | --- | --- | --- | --- | --- | --- |
| COc1ncccc1-c1cnn2ccc(N3CCN(C(=O)OC(C)C)CC3)nc12 | Glutamate NMDA receptor; GRIN1/GRIN2B (GRIN1/GRIN2B, Homo sapiens, UniProt Q05586+Q13224) | ion current | inhibitor | – | – | IC50 | > 25000 nM |
| CC[C@H](C)[C@H](NC(=O)[C@H](CC(C)C)NC(=O)[C@H](Cc1c[nH]c2ccccc12)NC(=O)[C@H](CC(=O)O)NC(=O)[C@@H](NC(=O)[C@H](Cc1ccccc1)NC(=O)[C@H](CCC(=O)O)NC(=O)[C@H](CCCCN)NC(=O)[C@H](C)NC(=O)[C@H](C)NC(=O)[C@H](CCCCN)NC(=O)[C@H](CCC(=O)O)NC(=O)[C@H](CC(=O)O)NC(=O)[C@H](CC(C)C)NC(=O)[C@H](Cc1c[nH]cn1)NC(=O)[C@H](CCC(N)=O)NC(=O)[C@@H](NC(=O)[C@@H](NC(=O)[C@H](CC(=O)O)NC(=O)[C@H](CO)NC(=O)[C@@H](NC(=O)[C@H](Cc1ccccc1)NC(=O)[C@@H](NC(=O)CNC(=O)[C@H](CCC(=O)O)NC(=O)[C@H](C)NC(=O)[C@@H](N)Cc1c[nH]cn1)[C@@H](C)O)[C@@H](C)O)C(C)C)[C@@H](C)O)[C@@H](C)CC)C(=O)N[C@@H](CC(N)=O)C(=O)NCC(=O)NCC(=O)N1CCC[C@H]1C(=O)O | GLP1R | reporter gene | agonist | luciferase | – | EC50 | 0.449 nM |
| O=C(O)[C@H]1O[C@@H](Oc2cc(O)cc(/C=C/c3ccc(O)cc3)c2)[C@H](O)[C@@H](O)[C@@H]1O | Cnr1 | ligand displacement | – | radioligand | cell membranes | Ki | > 100000 nM |
| CO/N=C1\C[C@]2(C[C@@H]3C[C@@H](C/C=C(\C)C[C@@H](C)/C=C/C=C4\CO[C@@H]5[C@H](O)C(C)=C[C@@H](C(=O)O3)[C@]45O)O2)O[C@H](/C(C)=C/C(C)C)[C@H]1C | Nuclear receptor subfamily 1 group I member 3 (Homo sapiens, UniProt Q14994) | reporter gene | antagonist | – | – | IC50 | 44100 nM |
| CC[C@H](C)[C@H](NC(=O)[C@H](Cc1ccccc1)NC(=O)[C@H](CC(=O)O)NC(=O)[C@H](CCCCN)NC(=O)[C@H](C)NC(=O)[C@H](C)NC(=O)[C@H](CCC(N)=O)NC(=O)CNC(=O)[C@H](CCC(=O)O)NC(=O)[C@H](CC(C)C)NC(=O)[C@H](Cc1ccc(O)cc1)NC(=O)[C@H](CO)NC(=O)[C@H](CO)NC(=O)[C@@H](NC(=O)[C@H](CC(=O)O)NC(=O)[C@H](CO)NC(=O)[C@@H](NC(=O)[C@H](Cc1ccc(O)cc1)NC(=O)[C@@H](NC(=O)CNC(=O)[C@H](CC(=O)O)NC(=O)[C@H](C)NC(=O)[C@@H](N)Cc1c[nH]cn1)[C@@H](C)O)[C@@H](C)O)[C@@H](C)CC)C(=O)N[C@@H](C)C(=O)N[C@@H](Cc1c[nH]c2ccccc12)C(=O)N[C@@H](CC(C)C)C(=O)N[C@@H](CCSC)C(=O)N[C@@H](CC(N)=O)C(=O)NCC(=O)N[C@@H](CCCNC(=N)N)C(=O)NCC(=O)O | GLP1R | reporter gene | agonist | luciferase | – | EC50 | 0.583 nM |
| CCCc1cc2cc(-n3nc(C)c4c3CC(C)(C)CC4=O)cc(N[C@H]3CC[C@H](O)CC3)c2c(=O)[nH]1 | Heat shock protein 75 kDa, mitochondrial (TRAP1, Homo sapiens, UniProt Q12931) | ligand displacement | – | FP | – | IC50 | > 50000 nM |
| CC(CCc1ccc(O)cc1)NCCc1ccc(O)c(O)c1 (stereo not shown) | DRD3 | ligand displacement | – | radioligand | – | IC50 | 530 nM |
| c1cc[c]([Sn]([c]2ccccc2)[c]2ccccc2)cc1 | Peroxisome proliferator-activated receptor gamma (PPARG, Homo sapiens, UniProt P37231) | reporter gene | agonist | luciferase | – | EC50 | 20 nM |
| CC(C)(O)[C@@H](Nc1nc(Cl)nc2c1ncn2[C@H]1[C@H](O)[C@H](O)[C@]2(CO)C[C@H]12)C1CC1 | DRD3 | ligand displacement | – | radioligand | – | Ki | 1350 nM |
| Cc1cc(O)cc(C)c1C[C@H](N)C(=O)N[C@H](C)C(=O)NCC(=O)N[C@@H](Cc1ccc(Cl)cc1)C(=O)N(C)CCC[C@@]1(c2ccc(F)cc2)OCc2cc(C#N)ccc21 | DRD3 | ligand displacement | – | radioligand | – | Ki | 890 nM |
| CC(C)[C@@H]1NC(=O)[C@H](CO)NC(=O)[C@H](CO)NC(=O)[C@H](CO)N(C)C(=O)[C@H](CC(=O)O)NC(=O)[C@H](CO)NC(=O)[C@H](Cc2ccccc2)NC(=O)CSC[C@@H](C(=O)NCC(N)=O)NC(=O)[C@H](CC(N)=O)NC(=O)[C@H](CCCNC(=N)N)NC(=O)[C@H](Cc2ccc(-c3ccccc3)cc2)NC(=O)[C@H](Cc2ccc(-c3ccccc3)cc2)NC(=O)[C@H](CC(N)=O)NC(=O)[C@@H]2CCCN2C1=O | MDM4 | ligand displacement | – | TR-FRET | – | Ki | 740 nM |
| CC[C@H](C)[C@H](NC(=O)[C@H](CC(C)C)NC(=O)[C@H](Cc1c[nH]c2ccccc12)NC(=O)[C@H](CCCCN)NC(=O)[C@H](CC(C)C)NC(=O)[C@H](Cc1ccccc1)NC(=O)[C@H](CCC(=O)O)NC(=O)[C@H](CCC(N)=O)NC(=O)[C@@H](NC(=O)[C@H](C)NC(=O)[C@H](CC(C)C)NC(=O)[C@H](CC(=O)O)NC(=O)[C@H](CC(=O)O)NC(=O)[C@H](CC(C)C)NC(=O)[C@H](CC(C)C)NC(=O)[C@H](CCCCN)NC(=O)[C@H](CC(N)=O)NC(=O)[C@H](Cc1ccc(O)cc1)NC(=O)[C@H](CC(=O)O)NC(=O)[C@H](CO)NC(=O)[C@@H](NC(=O)[C@H](Cc1ccccc1)NC(=O)[C@@H](NC(=O)CNC(=O)[C@H](CC(=O)O)NC(=O)[C@H](C)NC(=O)[C@@H](N)Cc1c[nH]cn1)[C@@H](C)O)[C@@H](C)O)[C@@H](C)O)C(=O)N[C@@H](CC(N)=O)C(=O)N[C@@H](CCC(N)=O)C(=O)N[C@@H](CCCCN)C(=O)N[C@H](C(=O)N[C@H](C(=O)N[C@@H](CCC(N)=O)C(=O)O)[C@@H](C)O)C(C)C | GLP1R | reporter gene | agonist | luciferase | – | EC50 | 1.5 nM |
| CN(C)CCCN1c2ccccc2Sc2ccccc21 | DRD3 | ligand displacement | – | radioligand | – | IC50 | 75 nM |
| CP(=O)(O)CCC(N)C(=O)O (racemic) | Glutamine synthetase (glnA, Escherichia coli K-12, UniProt P0A9C5) | enzyme activity | inhibitor | – | – | Ki | 800 nM |
| CC(CCc1ccccc1)NC(C)C(O)c1ccc(O)cc1 (stereo not shown) | DRD3 | ligand displacement | – | radioligand | – | IC50 | 1290 nM |
| CSCC[C@H](NC(=O)[C@H](CCC(=O)O)NC(=O)[C@@H]1CCCN1C(=O)[C@@H](NC(=O)[C@@H]1CCCN1)[C@@H](C)O)C(=O)N[C@@H](CCCNC(=N)N)C(=O)N[C@@H](CCC(=O)O)C(=O)N[C@@H](CCCCN)C(=O)N[C@@H](CC(C)C)C(=O)N[C@H]1CSSC[C@@H]2NC(=O)[C@@H](NC(=O)[C@H](CC(C)C)NC(=O)[C@@H](NC(=O)[C@H](CCC(N)=O)NC(=O)[C@H](CC(C)C)NC(=O)[C@H](CC(=O)O)NC(=O)[C@@H]3CCC(=O)N3)[C@@H](C)O)CSSC[C@H](NC(=O)CNC(=O)[C@H](CO)NC(=O)[C@H](CC(C)C)NC2=O)C(=O)N[C@@H]([C@@H](C)O)C(=O)N[C@@H](CCC(N)=O)C(=O)N[C@@H](CCC(N)=O)C(=O)N[C@@H](CC(=O)O)C(=O)N[C@@H](CC(C)C)C(=O)N[C@@H](CC(C)C)C(=O)N[C@@H]([C@@H](C)O)C(=O)N[C@@H](CC(C)C)C(=O)N[C@H](C(=O)N2CCC[C@H]2C(=O)N[C@@H](Cc2ccc(O)cc2)C(=O)O)CSSC[C@@H](C(=O)NCC(=O)NCC(=O)N2CCC[C@H]2C(=O)N[C@@H](CCCNC(=N)N)C(=O)N[C@@H](Cc2c[nH]c3ccccc23)C(=O)N[C@@H](CO)C(=O)N[C@H](C(=O)N[C@@H](CCC(=O)O)C(=O)N[C@@H](C)C(=O)O)[C@@H](C)O)NC(=O)[C@H](C(C)C)NC(=O)[C@H](CCCNC(=N)N)NC(=O)[C@H](C(C)C)NC(=O)[C@H](CC(C)C)NC(=O)[C@H](C)NC(=O)[C@H](CCCNC(=N)N)NC(=O)[C@H](C(C)C)NC(=O)[C@H](Cc2ccccc2)NC(=O)[C@H](Cc2c[nH]cn2)NC(=O)[C@H](Cc2c[nH]cn2)NC(=O)CNC1=O | Relaxin receptor 2 (RXFP2, Homo sapiens, UniProt Q8WXD0) | ligand displacement in cells | – | – | – | Ki | 3.63 nM |
| CCN(CC)c1ccc(/C=N/NC(=O)c2ccc(O)cc2)cc1 | Protein smoothened (SMO, Homo sapiens, UniProt Q99835) | ligand displacement | – | – | – | IC50 | 100 nM |
| CCCC[C@@H](NC(=O)[C@@H](N)Cc1ccc(O)cc1)C(=O)NCC(=O)N[C@@H](Cc1ccc(F)cc1)C(=O)N(C)CCC[C@@]1(c2ccc(F)cc2)OCc2cc(C#N)ccc21 | DRD3 | ligand displacement | – | radioligand | – | Ki | 4300 nM |
| Cc1cccc(-c2ccnc3c(C(N)=O)cnn23)c1 | Toll-like receptor 8 (TLR8, Homo sapiens, UniProt Q9NR97) | reporter gene | – | – | – | IC50 | 67 nM |
| C/C(N)=N\C(=N/S(=O)(=O)c1ccc(C(F)(F)F)cc1)N1C[C@H](c2ccccc2)C(c2ccc(Cl)cc2)=N1 | Cnr1 | ligand displacement | – | radioligand | cell membranes | Ki | 2.3 nM |
| CC(C)C[C@H](NC(=O)[C@H](Cc1ccc(O)cc1)NC(=O)[C@H](CO)NC(=O)[C@H](CO)NC(=O)[C@@H](NC(=O)[C@H](CC(=O)O)NC(=O)[C@H](CO)NC(=O)[C@@H](NC(=O)[C@H](Cc1ccc(O)cc1)NC(=O)[C@@H](NC(=O)CNC(=O)[C@H](CC(=O)O)NC(=O)[C@H](C)NC(=O)[C@@H](N)Cc1c[nH]cn1)[C@@H](C)O)[C@@H](C)O)C(C)C)C(=O)N[C@@H](CCC(N)=O)C(=O)N[C@@H](CC(=O)O)C(=O)N[C@@H](CCC(N)=O)C(=O)N[C@@H](C)C(=O)N[C@@H](C)C(=O)N[C@@H](CCCCN)C(=O)N[C@@H](CCC(=O)O)C(=O)N[C@@H](Cc1ccccc1)C(=O)N[C@H](C(=O)N[C@@H](CO)C(=O)N[C@@H](Cc1c[nH]c2ccccc12)C(=O)N[C@@H](CC(C)C)C(=O)N[C@@H](CCCCN)C(=O)N[C@H](C(=O)NCC(=O)N[C@@H](CCCNC(=N)N)C(=O)NCC(=O)O)[C@@H](C)O)C(C)C | GLP1R | reporter gene | agonist | luciferase | – | EC50 | 0.436 nM |
| CC(C)[C@@H]1NC(=O)[C@H](CO)NC(=O)[C@H](CO)NC(=O)[C@H](CO)N(C)C(=O)[C@H](CC(=O)O)NC(=O)[C@H](CO)NC(=O)[C@H](Cc2ccccc2)NC(=O)CSC[C@@H](C(=O)NCC(N)=O)NC(=O)[C@H](CC(N)=O)NC(=O)[C@H](CCCNC(=N)N)NC(=O)[C@H](C)NC(=O)[C@H](Cc2ccc(-c3ccccc3)cc2)NC(=O)[C@H](CC(N)=O)NC(=O)[C@@H]2CCCN2C1=O | MDM4 | ligand displacement | – | TR-FRET | – | IC50 | > 10000 nM |
